Measurements from ChEMBL document CHEMBL1138291, “Structure-activity studies of novel cyanoguanidine ATP-sensitive potassium channel openers for the treatment of overactive bladder” (J Med Chem, 2007).
Each block holds one compound with its values, some of them ahead of it.

Experiments:
[1] = Activity at Kir6.2 channel in Landrace pig bladder detrusor assessed as relaxation of electrically stimulated contraction; design: species or system Sus scrofa
[2] = Half life in dog at 100 nmol/kg, iv; type: ADME, organism-based, Canis lupus familiaris; details: in vivo
[3] = Plasma clearance in dog at 100 nmol/kg, iv; type: ADME, organism-based, Canis lupus familiaris
[4] = Tmax in dog at 100 nmol/kg, po; type: ADME, organism-based, Canis lupus familiaris; details: in vivo
[5] = Half life in dog at 100 nmol/kg, po; type: ADME, organism-based, Canis lupus familiaris; details: in vivo
[6] = Oral bioavailability in dog at 100 nmol/kg, po; type: ADME, organism-based, Canis lupus familiaris; details: in vivo
[7] = Half life in dog at 10 nmol/kg, iv; type: ADME, organism-based, Canis lupus familiaris; details: in vivo
[8] = Plasma clearance in dog at 10 nmol/kg, iv; type: ADME, organism-based, Canis lupus familiaris
[9] = Tmax in dog at 10 nmol/kg, po; type: ADME, organism-based, Canis lupus familiaris; details: in vivo
[10] = Half life in dog at 10 nmol/kg, po; type: ADME, organism-based, Canis lupus familiaris; details: in vivo
[11] = Oral bioavailability in dog at 10 nmol/kg, po; type: ADME, organism-based, Canis lupus familiaris; details: in vivo
Sus scrofa [12] = species on record: Sus scrofa; test: Inhibition of unstable spontaneous bladder contractions in Landrace/Yorkshire pig bladder instability model; type: functional, organism-based
Sus scrofa [13] = test: Reduction of unstable spontaneous bladder contractions in Landrace/Yorkshire pig bladder instability model at 0.3 mg/kg, iv; type: functional; design: scale not given: the % may be the effect or the level left
Sus scrofa [14] = test: Reduction of unstable spontaneous bladder contractions in Landrace/Yorkshire pig bladder instability model at 1 mg/kg, iv; type: functional; design: scale not given: the % may be the effect or the level left
Sus scrofa [15] = test: Reduction of blood pressure in pig at 0.3 mg/kg, iv; type: functional; design: scale not given: the % may be the effect or the level left
Summary of the method: (§1)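 Conscious obstructed, telemetered pigs held in restraint cage with 20 gauge venous catheters in both ears for dosing and blood sampling; mean arterial pressure recorded, averaged over post-dose period as percent change from baseline.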

Sus scrofa [16] = test: Reduction of blood pressure in pig at 1 mg/kg, iv; type: functional; design: scale not given: the % may be the effect or the level left; summary of the method: as §1
Portal vein = test: Effect on rat portal vein; type: functional, tissue-based

Compound: CC(Cl)(Cl)C(NC(=O)c1ccc(C(F)(F)F)cc1)N/C(=N/C#N)Nc1ccc(C(F)(F)F)nc1 (stereo unspecified)
Log EC50 [1]: -5.65

Compound: CC(Cl)(Cl)C(NC(=O)c1ccc(Cl)cc1)N/C(=N/C#N)Nc1cccnc1Cl (stereo unspecified)
Log EC50 [1]: -6.16

Compound: COc1ncccc1N/C(=N\C#N)NC(NC(=O)c1ccc(Cl)cc1)C(C)(Cl)Cl (stereo unspecified)
Log EC50 [1]: -6.6

Compound: Cc1ccc(C(=O)NC(N/C(=N/C#N)Nc2ccc(C(F)(F)F)nc2)C(C)(Cl)Cl)cc1 (stereo unspecified)
Log EC50 [1]: -5.15

Compound: CC(Cl)(Cl)C(NC(=O)c1ccc(Cl)cc1)N/C(=N/C#N)Nc1ccccc1F (stereo unspecified)
Log EC50 [1]: -5.98

Compound: CC(Cl)(Cl)C(NC(=O)c1cccs1)N/C(=N/C#N)Nc1ccc(C(F)(F)F)nc1 (stereo unspecified)
Log EC50 [1]: -5.44

Compound: CC(O)(C(=O)Nc1ccc(C(=O)c2ccccc2)cc1)C(F)(F)F (single isomer, unassigned) [ZD-6169]
half-life [7]: 1.9 h | clearance [8]: 11.2 mL/min/kg | Tmax [9]: 0.4 h | half-life [10]: 1.6 h | bioavailability [11]: 43%

Compound: CC(Cl)(Cl)[C@@H](NC(=O)c1ccc(Cl)cc1)N/C(=N/C#N)Nc1cccnc1
Log EC50 [1]: -5.26

Compound: CC(Cl)(Cl)C(NC(=O)c1ccc(F)cc1)N/C(=N/C#N)Nc1ccc(C(F)(F)F)nc1 (stereo unspecified)
Log EC50 [1]: -6.02

Compound: CC(Cl)(Cl)C(NC(=O)c1ccc(Cl)cc1)N/C(=N/C#N)Nc1cncc(Br)c1 (stereo unspecified)
Log EC50 [1]: -6.23

Compound: CC(Cl)(Cl)C(NC(=O)c1cc(F)cc(F)c1)N/C(=N/C#N)Nc1ccc(C(F)(F)F)nc1 (stereo unspecified)
Log EC50 [1]: -5.54 | half-life [2]: 5.5 h | clearance [3]: 1 mL/min/kg | Tmax [4]: 0.7 h | half-life [5]: 6.9 h | bioavailability [6]: 100%

Compound: CC(Cl)(Cl)C(NC(=O)c1cc(Cl)cc(Cl)c1)N/C(=N/C#N)Nc1ccc(C(F)(F)F)nc1 (stereo unspecified)
Log EC50 [1]: -5.7

Second part, led by results:

half-life [2]: 9.9 h | clearance [3]: 2.17 mL/min/kg | Tmax [4]: 0.4 h | half-life [5]: 15 h | bioavailability [6]: 100%
Compound: CC(Cl)(Cl)C(NC(=O)c1ccc(Cl)cc1)NC(=NC#N)Nc1ccc(Cl)nc1 (stereo unspecified)

Log EC50 [1]: -5.87
Compound: CC(Cl)(Cl)C(NC(=O)c1ccc(Cl)cc1)N/C(=N/C#N)Nc1ccc(F)nc1 (stereo unspecified)

Log EC50 [1]: -5.44
Compound: CC(Cl)(Cl)C(NC(=O)c1cc(Cl)cc(Cl)c1)N/C(=N/C#N)Nc1ccc(Cl)nc1 (stereo unspecified)

Log EC50 [1]: -5.68
Compound: CC(Cl)(Cl)C(NC(=O)c1cccc(F)c1)N/C(=N/C#N)Nc1ccc(Cl)nc1 (stereo unspecified)

Log EC50 [1]: -5.35
Compound: CC(Cl)(Cl)C(NC(=O)c1cccc(Cl)c1)N/C(=N/C#N)Nc1ccc(Cl)nc1 (stereo unspecified)

Log EC50 [1]: -5.94
Compound: Cc1cccc(C(=O)NC(N/C(=N/C#N)Nc2ccc(C(F)(F)F)nc2)C(C)(Cl)Cl)c1 (stereo unspecified)

EC50 (Portal vein): 813 nM
Compound: CC(Cl)(Cl)C(NC(=O)c1ccc(Cl)cc1)N/C(=N/C#N)Nc1ccc(Cl)nc1 (stereo unspecified)
Activity (Sus scrofa [12]): Dose-dependent effect | Activity (Sus scrofa [13]): 19.7% | Activity (Sus scrofa [14]): 90.7% | Activity (Sus scrofa [15]): 1.4% | Activity (Sus scrofa [16]): 36%

Log EC50 [1]: -5.71
Compound: CC(Cl)(Cl)C(NC(=O)c1cccc(F)c1)N/C(=N/C#N)Nc1ccc(C(F)(F)F)nc1 (stereo unspecified)

Log EC50 [1]: -5.28
Compound: CC(Cl)(Cl)C(NC(=O)c1cccc(Cl)c1)N/C(=N/C#N)Nc1ccc(C(F)(F)F)nc1 (stereo unspecified)

Log EC50 [1]: -5.78
Compound: CC(Cl)(Cl)C(NC(=O)c1ccc(Cl)cc1)N/C(=N/C#N)Nc1ccc(C(F)(F)F)nc1 (stereo unspecified)

Log EC50 [1]: -5.42
Compound: Cc1cccc(C(=O)NC(N/C(=N/C#N)Nc2ccc(Cl)nc2)C(C)(Cl)Cl)c1 (stereo unspecified)
